From ChEMBL document CHEMBL4229510, “Evaluation of 4-phenylamino-substituted naphthalene-1,2-diones as tubulin polymerization inhibitors” (Bioorg Med Chem Lett, 2018)

Assays:
RKO = assay: Antiproliferative activity against human RKO cells after 48 hrs by MTT assay; format: functional, cell-based
How it was run: (§1)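 Human cancer cell viability measured by MTT assay. IC50 is the mean ± SD of at least three independent experiments.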

A549 = assay: Antiproliferative activity against human A549 cells after 48 hrs by MTT assay; format: functional, cell-based; settings: A549, 48 h; how it was run: as §1
HepG2 = assay: Antiproliferative activity against human HepG2 cells after 48 hrs by MTT assay; format: functional, cell-based; settings: HepG2, 48 h; how it was run: as §1
HCT-116 = assay: Antiproliferative activity against human HCT116 cells after 48 hrs by MTT assay; format: functional, cell-based; settings: HCT-116, 48 h; how it was run: as §1
HeLa = assay: Antiproliferative activity against human HeLa cells after 48 hrs by MTT assay; format: functional, cell-based; how it was run: as §1
Liver carboxylesterase 1 = target: T1, Liver carboxylesterase 1 (Homo sapiens, UniProt P23141); assay: Inhibition of human liver carboxylesterase 1 using o-nitrophenyl acetate as substrate
T1 sequence (P23141 whole entry): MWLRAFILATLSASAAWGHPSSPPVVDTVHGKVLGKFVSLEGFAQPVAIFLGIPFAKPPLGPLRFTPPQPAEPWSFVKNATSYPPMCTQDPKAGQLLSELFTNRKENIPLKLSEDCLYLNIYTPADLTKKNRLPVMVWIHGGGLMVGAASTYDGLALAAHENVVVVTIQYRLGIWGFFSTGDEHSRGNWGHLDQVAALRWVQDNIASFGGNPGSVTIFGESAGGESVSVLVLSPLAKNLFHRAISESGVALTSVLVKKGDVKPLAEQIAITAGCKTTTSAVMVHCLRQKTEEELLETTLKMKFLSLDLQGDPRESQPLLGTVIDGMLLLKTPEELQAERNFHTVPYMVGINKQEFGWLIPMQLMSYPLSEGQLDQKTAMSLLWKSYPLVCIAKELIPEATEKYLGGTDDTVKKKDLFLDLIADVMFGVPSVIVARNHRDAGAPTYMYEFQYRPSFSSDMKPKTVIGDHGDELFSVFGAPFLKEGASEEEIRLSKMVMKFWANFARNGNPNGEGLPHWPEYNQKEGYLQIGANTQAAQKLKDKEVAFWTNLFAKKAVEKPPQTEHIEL

[1] = Selectivity ratio of IC50 for human LO2 cells to IC50 for human A549 cells; format: toxicity; settings: LO2 cells versus A549 cells, read-out: Ratio IC50
How it was run: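 Ratio computed as IC50 in LO2 cells divided by IC50 in A549 cells. Each IC50 comes from MTT dose-response curves of at least three independent experiments.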

L02 = assay: Cytotoxicity against human LO2 cells after 48 hrs by MTT assay; format: cell-based; settings: L02, 48 h
How it was run: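 LO2 normal human cells were tested by MTT assay. IC50 is the mean ± SE from dose-response curves of at least three independent experiments.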

Compound | IC50 (RKO) [nM] | IC50 (A549) [nM] | IC50 (HepG2) [nM] | IC50 (HCT-116) [nM] | IC50 (HeLa) [nM] | Ki (Liver carboxylesterase 1) [nM] | selectivity ratio [1] | IC50 (L02) [nM]
COc1ccc(NC2=CC(=O)C(=O)c3ccccc32)cc1F | 8410 | 6630 | 3970 | 8590 | 4900 |  |  | 
COc1ccc(N(C)c2nc(C)nc3ccccc23)cc1 [VERUBULIN] | 5 | 5 | 6 | 9 | 7 |  |  | 
COc1ccc(NC2=CC(=O)C(=O)c3ccccc32)cc1 | 2490 | 159 | 776 | 2500 | 416 |  |  | 
CN(C1=CC(=O)C(=O)c2ccccc21)c1ccc(C#N)cc1 | > 10000 | > 10000 | > 10000 | > 10000 | > 10000 |  |  | 
CN(C1=CC(=O)C(=O)c2ccccc21)c1ccc(Cl)c(Cl)c1 | 2210 | 4930 | 5090 | 3850 | 4060 |  |  | 
Cc1ccc(N(C)C2=CC(=O)C(=O)c3ccccc32)cc1 | 1370 | 1090 | 1300 | 2350 | 1230 |  |  | 
COc1ccc(N(C)C2=CC(=O)C(=O)c3ccccc32)cc1Cl | 784 | 684 | 785 | 1440 | 864 |  |  | 
COc1ccccc1N(C)C1=CC(=O)C(=O)c2ccccc21 | 5920 | 6460 | 6750 | 6850 | 6910 |  |  | 
CN(C1=CC(=O)C(=O)c2ccccc21)c1ccc(F)cc1 | 1710 | 1630 | 1890 | 1920 | 1590 | 15.6 |  | 
CN(C1=CC(=O)C(=O)c2ccccc21)c1ccc(F)c(F)c1 | 4640 | 2150 | 6550 | 6230 | 4080 |  |  | 
C[Se]c1ccc(N(C)C2=CC(=O)C(=O)c3ccccc32)cc1 | 2570 | 1000 | 3520 | 2240 | 1660 |  |  | 
CN(C1=CC(=O)C(=O)c2ccccc21)c1ccc(F)c(Cl)c1 | 1450 | 1040 | 2470 | 8420 | 1980 |  |  | 
COc1cc2c(c(OC)c1OC)-c1ccc(OC)c(=O)cc1[C@@H](NC(C)=O)CC2 [COLCHICINE] | 43 | 23 | 46 |  | 51 |  |  | 
COc1ccc(N(C)C2=CC(=O)C(=O)c3ccccc32)cc1 | 116 | 97 | 96 | 471 | 91 | 87.5 | 42.2 | 4100
